From ChEMBL document CHEMBL4033653, “Effect of 1,2,3-triazole salts, non-classical bioisosteres of miltefosine, on Leishmania amazonensis” (Bioorg Med Chem, 2017)

Key:
[1] = test system: Leishmania amazonensis; assay: Antileishmanial activity against Leishmania amazonensis WHOM/BR/75/Josefa promastigotes transfected with green fluorescent protein after 72 hrs by MTT assay; format: functional
[2] = test system: Leishmania amazonensis; assay: Antileishmanial activity against Leishmania amazonensis WHOM/BR/75/Josefa amastigotes transfected with green fluorescent protein infected in murine macrophages after 72 hrs by fluorometric analysis; format: functional
How it was run: (§1)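 Infected murine macrophages treated 0.78-100.0 µM for 72 h; fluorescence read at 540/600 nm for RFP parasites (PH8) and 485/528 nm for GFP parasites (Josefa strain); IC50 from three independent experiments in duplicate.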

[3] = test system: Leishmania amazonensis; assay: Antileishmanial activity against Leishmania amazonensis IFLA/BR/1967/PH8 amastigotes transfected with red fluorescent protein infected in murine macrophages after 72 hrs by fluorometric analysis; format: functional; conditions: IFLA/BR/1967/PH8, 72 h; how it was run: as §1
[4] = Cytotoxicity against mouse peritoneal macrophages after 72 hrs by MTT assay; format: cell-based, Peritoneal macrophage; conditions: peritoneal macrophages
[5] = Selectivity index, ratio of CC50 for mouse peritoneal macrophages to IC50 for Leishmania amazonensis IFLA/BR/1967/PH8 amastigotes
How it was run: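 SI = CC50 for mouse peritoneal macrophages / amastigote IC50. […] IC50: WT-infected macrophages treated with 0.78–100.0 µM in sterile water; burden scored by counting amastigotes and infected/uninfected cells in at least 200 macrophages. Three experiments in duplicate.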

[6] = test system: Leishmania amazonensis; assay: Antileishmanial activity against Leishmania amazonensis IFLA/BR/1967/PH8 amastigotes infected in murine macrophages at 0.9 uM incubated for 72 hrs followed by compound washout measured after 72 hrs by microscopic method relative to control; format: functional; conditions: IFLA/BR/1967/PH8, 72 h
How it was run: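 Macrophages infected with WT PH8 parasites treated 72 h at 33 °C, 5% CO2; washed twice in PBS, then held in drug-free Warren's medium + 10% serum at 25 °C for 72 h; viable promastigotes counted microscopically versus untreated; three independent experiments in duplicate.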

[7] = Hemolytic activity in human erythrocytes at 9.4 to 150 uM relative to control; format: ADME, cell-based, Erythrocyte; conditions: read-out: Activity
How it was run: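 Fresh human red cells suspended in PBS incubated with the compound; 1% saponin as positive control, untreated as negative; three experiments in triplicate.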

[8] = test system: Leishmania amazonensis; assay: Induction of mitochondrial membrane potential loss in Leishmania amazonensis IFLA/BR/1967/PH8 promastigotes at 2.5 uM after 24 hrs by JC-1 staining-based spectrofluorometric analysis relative to control; format: functional
How it was run: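 Exponential-phase WT (PH8) promastigotes at 1x10^7 cells/mL, treated 24 h at 25 °C with 2.5–20.0 µM, then harvested, washed and loaded with JC-1. Fluorescence read at 485/528 and 540/600 nm; ΔΨm taken as the 600/528 ratio. Untreated control set to 100%. Positive control was FCCP 20.0 µM for 30 min. Three experiments in triplicate.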

[9] = test system: Leishmania amazonensis; assay: Induction of ROS accumulation in Leishmania amazonensis IFLA/BR/1967/PH8 promastigotes at 20 uM after 72 hrs by H2DCFDA staining-based fluorometric analysis relative to control; format: functional
How it was run: (§2)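 WT exponential-phase promastigotes treated at 25 °C; adjusted to 2x10^7 cells in PBS, loaded with H2DCFDA 30 min dark at room temperature; fluorescence 485/528 nm versus untreated; three independent experiments.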

[10] = test system: Leishmania amazonensis; assay: Induction of ROS accumulation in Leishmania amazonensis IFLA/BR/1967/PH8 promastigotes at 10 uM after 72 hrs by H2DCFDA staining-based fluorometric analysis relative to control; format: functional; how it was run: as §2
[11] = test system: Leishmania amazonensis; assay: Induction of ROS accumulation in Leishmania amazonensis IFLA/BR/1967/PH8 promastigotes at 2.5 uM after 72 hrs by H2DCFDA staining-based fluorometric analysis relative to control; format: functional
How it was run: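 WT (PH8) promastigotes in exponential phase, untreated or exposed to 2.5–20.0 µM at 25 °C. Cells adjusted to 2x10^7 promastigotes in PBS, then loaded with H2DCFDA for 30 min in the dark at room temperature. Fluorescence read at ex 485/em 528 nm. Positive control was miltefosine 22.0 µM. Reported as arbitrary fluorescence units, mean of three independent experiments.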

[12] = test system: Leishmania amazonensis; assay: Induction of lipid inclusions in Leishmania amazonensis IFLA/BR/1967/PH8 promastigotes at 20 uM after 24 hrs by Nile Red satining-based spectrofluorometric analysis relative to control; format: functional
How it was run: (§3)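 WT (PH8) promastigotes at 1x10^7 cells/mL in exponential phase, cultured 24 h at 25 °C with or without 2.5–20.0 µM. Parasites incubated with Nile Red, then fluorescence measured spectrofluorometrically. Reported as arbitrary fluorescence units versus untreated parasites, mean of three experiments run in triplicate.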

[13] = test system: Leishmania amazonensis; assay: Induction of lipid inclusions in Leishmania amazonensis IFLA/BR/1967/PH8 promastigotes at 10 uM after 24 hrs by Nile Red satining-based spectrofluorometric analysis relative to control; format: functional; how it was run: as §3
[14] = test system: Leishmania amazonensis; assay: Induction of apoptosis in Leishmania amazonensis IFLA/BR/1967/PH8 promastigotes assessed as late apoptotic population at 20 uM after 24 hrs by Annexin V-FITC/PI staining based flow cytometric analysis (reference value: 2.62%); format: functional
How it was run: (§4)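 Exponential-phase WT promastigotes (1x10^7 cells/mL) cultured 24 h at 25 °C; stained annexin V-FITC plus PI, flow cytometry with 10,000 events gated on parasites; quadrant percentages; three independent experiments.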

[15] = test system: Leishmania amazonensis; assay: Induction of apoptosis in Leishmania amazonensis IFLA/BR/1967/PH8 promastigotes assessed as necrotic population at 20 uM after 24 hrs by Annexin V-FITC/PI staining based flow cytometric analysis (reference value: 0.03%); format: functional; how it was run: as §4
[16] = test system: Leishmania amazonensis; assay: Induction of apoptosis in Leishmania amazonensis IFLA/BR/1967/PH8 promastigotes assessed as early apoptotic population at 10 uM after 24 hrs by Annexin V-FITC/PI staining based flow cytometric analysis (reference value: 5.29%); format: functional; how it was run: as §4
[17] = test system: Leishmania amazonensis; assay: Induction of apoptosis in Leishmania amazonensis IFLA/BR/1967/PH8 promastigotes assessed as necrotic population at 10 uM after 24 hrs by Annexin V-FITC/PI staining based flow cytometric analysis (reference value: 0.03%); format: functional; how it was run: as §4
[18] = test system: Leishmania amazonensis; assay: Induction of apoptosis in Leishmania amazonensis IFLA/BR/1967/PH8 promastigotes assessed as early apoptotic population at 5 uM after 24 hrs by Annexin V-FITC/PI staining based flow cytometric analysis (reference value: 5.29%); format: functional; how it was run: as §4
[19] = test system: Leishmania amazonensis; assay: Induction of apoptosis in Leishmania amazonensis IFLA/BR/1967/PH8 promastigotes assessed as early apoptotic population at 2.5 uM after 24 hrs by Annexin V-FITC/PI staining based flow cytometric analysis (reference value: 5.29%); format: functional
[20] = test system: Leishmania amazonensis; assay: Induction of apoptosis in Leishmania amazonensis IFLA/BR/1967/PH8 promastigotes assessed as late apoptotic population at 2.5 uM after 24 hrs by Annexin V-FITC/PI staining based flow cytometric analysis (reference value: 2.62%); format: functional
[21] = test system: Leishmania amazonensis; assay: Induction of autophagy in Leishmania amazonensis IFLA/BR/1967/PH8 promastigotes at 20 uM after 24 hrs by MDC staining-based fluorometric analysis relative to control; format: functional
How it was run: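 Exponential WT promastigotes (1x10^7 cells/mL) treated 24 h at 25 °C; washed, adjusted to 10x10^6 cells/mL, 100 µM monodansylcadaverine 1 h dark at 25 °C; fluorescence 335/460 nm versus untreated; three independent experiments.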

With `CC(=O)[O-].CCCCCCCCCCn1cc(CO)[n+](C)n1` the IC50 [1] was 3.3 µM, the IC50 [2] was 800 nM and the IC50 [3] was 1000 nM. For the same compound, the CC50 at 72 h [4] was 116 µM, the “Ratio CC50/IC50” value [5] was 128.8 and the inhibition at 0.9 µM [6] was 61.9%. The hemolysis at up to 150 µM [7] was under 5%, the Activity [8] was 37.5% and the Activity [9] was 75.5%. For the same compound, the Activity [10] was 54%, the Activity [11] was 38.4% and the “fold change (FC)” value [12] was 2.5. For the same compound, the “fold change (FC)” value [13] was 1.9, the Activity [14] was 16.88% and the Activity [15] was 3.97%. For the same compound, the Activity [16] was 28.56%, the Activity [17] was 2.18% and the Activity [18] was 39.1%. It also gave an Activity [19] of 30.6%, an Activity [20] of 0.82% and an Activity [21] of 49.8%.
